Among the data in ChEMBL document CHEMBL4145609, “Cytotoxic Drimane Sesquiterpenoids Isolated from Perenniporia maackiae” (2018) are Activity and GI50 values, retold here.

Molecules are shown by their SMILES. Structures can show the parent of a compound that is named as a salt. The source made the active and inactive calls. The rule behind the calls is not given here.

Type in all cases: functional
One experiment concerns MDA-MB-231. Briefly: Cytotoxicity against human MDA-MB-231 cells assessed as inhibition of cell proliferation measured after 72 hrs by sulforhodamine B assay. The conditions noted are these: for GI50: MDA-MB-231, 72 h. The gist of the method: (§1)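 Cells seeded at 2 × 10^3 cells/well and exposed to a range of concentrations for 72 h, with adriamycin as reference. Fixed in 10% trichloroacetic acid overnight at 4 °C, stained with 0.4% SRB for 1 h, washed with 1% acetic acid, dye solubilized in 10 mM Tris, absorbance read at 690 nm. GI50 taken from dose–response curves corrected for starting cell count; mean of triplicates.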

For the next experiment, the system named is HCT-15. Briefly: Cytotoxicity against human HCT15 cells assessed as inhibition of cell proliferation measured after 72 hrs by sulforhodamine B assay. The conditions noted are these: for GI50: HCT-15, 72 h. The gist of the method:
as §1
In general terms: In SRB staining, fixed cells bind dye roughly in proportion to their protein.

Another experiment relates to NCI-H23. In words: Cytotoxicity against human NCI-H23 cells assessed as inhibition of cell proliferation measured after 72 hrs by sulforhodamine B assay. The conditions noted are these: for GI50: NCI-H23, 72 h. In outline:
as §1

For another experiment, the system named is NUGC-3. In words: Cytotoxicity against human NUGC3 cells assessed as inhibition of cell proliferation measured after 72 hrs by sulforhodamine B assay. The conditions noted are these: for GI50: NUGC-3, 72 h. In outline:
as §1

In a further experiment the test system is PC-3. Briefly: Cytotoxicity against human PC3 cells assessed as inhibition of cell proliferation measured after 72 hrs by sulforhodamine B assay. The conditions noted are these: for GI50: PC-3, 72 h. The gist of the method: as §1
The test system of another experiment is ACHN. In words: Cytotoxicity against human ACHN cells assessed as inhibition of cell proliferation measured after 72 hrs by sulforhodamine B assay. The gist of the method: as §1

As usually defined, the GI50 is the concentration that inhibits growth by half.

Consider `CC(=O)O[C@@H]1C=C2CO[C@@H](O)[C@]2(O)[C@@]2(C)CC[C@H](O)C(C)(C)[C@H]12`, for which the result in the experiment with MDA-MB-231, in the experiment with HCT-15, in the experiment on NCI-H23, in the experiment on NUGC-3, with PC-3 and in the experiment on ACHN was inactive.
Consider `C[C@]1(CO)CCC[C@@]2(C)[C@H]1[C@H](O)C=C1CO[C@@H](O)[C@@]12O`, for which the result with MDA-MB-231, in the experiment with HCT-15, with NCI-H23, in the experiment with NUGC-3, in the experiment with PC-3 and in the experiment on ACHN was inactive.
Take `CC1(C)CCC[C@@]2(C)[C@H]1C(=O)C=C1CO[C@@H](O)[C@@]12O`: the GI50 with MDA-MB-231 was found to be 4000 nM; with HCT-15 it was 5400 nM; with NCI-H23, 4300 nM; with NUGC-3 it was 2300 nM; in the experiment with PC-3, 4600 nM; in the experiment with ACHN, 3600 nM.
Regarding `CO[C@@H]1C=C2CO[C@@H](O)[C@]2(O)[C@@]2(C)CCCC(C)(C)[C@H]12`, the outcome in the experiment on MDA-MB-231, with HCT-15, with NCI-H23, with NUGC-3, with PC-3 and with ACHN was inactive.
`CO[C@H]1C=C2CO[C@@H](O)[C@]2(O)[C@@]2(C)CCCC(C)(C)[C@H]12`: the GI50 in the experiment with MDA-MB-231 came to 1500 nM; in the experiment on HCT-15, 1600 nM; in the experiment with NCI-H23 it was 1400 nM; in the experiment with NUGC-3, 1900 nM; in the experiment on PC-3, 2000 nM; in the experiment with ACHN, 1200 nM.
Take `COc1cccc2c1C(=O)c1c(O)c3c(c(O)c1C2=O)C[C@@](O)(C(=O)CO)C[C@@H]3O[C@H]1C[C@H](N)[C@H](O)[C@H](C)O1` [DOXORUBICIN HYDROCHLORIDE]: the GI50 stood at 70 nM in the experiment on MDA-MB-231; 50 nM with HCT-15; 80 nM with NCI-H23; 70 nM in the experiment on NUGC-3; 90 nM in the experiment with PC-3; 70 nM in the experiment with ACHN.
Turning to `CC1(C)CCC[C@@]2(C)[C@H]1[C@@H](O)C=C1CO[C@@H](O)[C@@]12O`, the GI50 with MDA-MB-231 was determined as 2300 nM; with HCT-15 it was 1800 nM; in the experiment with NCI-H23 it was 2100 nM; with NUGC-3, 2400 nM; in the experiment with PC-3 it was 6000 nM; in the experiment with ACHN, 2000 nM.
